# Assay results: ChEMBL document CHEMBL4715736, “Identification of anticancer agents based on the thieno[2,3-b]pyridine and 1H-pyrazole molecular scaffolds” (2016)
# Legend:
# Format in all cases: functional
# HOP-92 = test: Growth inhibition of human HOP-92 cells assessed as cell growth at 100 uM incubated for 48 hrs by sulforhodamine B assay relative to control; details: read-out: Activity
# KM12 [1] = test: Growth inhibition of human KM12 cells assessed as cell growth at 100 uM incubated for 48 hrs by sulforhodamine B assay relative to control; details: read-out: Activity
# OVCAR-3 = test: Growth inhibition of human OVCAR-3 cells assessed as cell growth at 100 uM incubated for 48 hrs by sulforhodamine B assay relative to control; details: read-out: Activity
# MOLT-4 = test: Growth inhibition of human MOLT-4 cells assessed as cell growth at 1 uM incubated for 48 hrs by sulforhodamine B assay relative to control; details: read-out: Activity
# ACHN = test: Growth inhibition of human ACHN cells assessed as cell growth at 100 uM incubated for 48 hrs by sulforhodamine B assay relative to control; details: read-out: Activity
# Malme-3M = test: Growth inhibition of human Malme-3M cells incubated for 48 hrs by sulforhodamine B assay
# Method in brief: (§1)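 NCI60 panel at the NCI Developmental Therapeutics Program. Only compounds active in the 10 µM screen went to dose-response testing. GI50, the concentration giving 50% of maximal inhibition of proliferation, and TGI, the concentration giving total growth inhibition, were derived from the dose-response curves.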
# MCF7 = test: Growth inhibition of human MCF7 cells assessed as cell growth at 100 uM incubated for 48 hrs by sulforhodamine B assay relative to control; details: read-out: Activity
# NCI-H522 [2] = test: Growth inhibition of human NCI-H522 cells assessed as cell growth at 100 uM incubated for 48 hrs by sulforhodamine B assay relative to control; details: read-out: Activity
# M14 = test: Growth inhibition of human M14 cells incubated for 48 hrs by sulforhodamine B assay; method in brief: as §1
# MDA-MB-231 = test: Growth inhibition of human MDA-MB-231 cells assessed as cell growth at 0.01 uM incubated for 48 hrs by sulforhodamine B assay relative to control; details: read-out: Activity
# HCT-15 = test: Growth inhibition of human HCT-15 cells assessed as cell growth at 100 uM incubated for 48 hrs by sulforhodamine B assay relative to control; details: read-out: Activity
# HCT-116 [3] = test: Growth inhibition of human HCT-116 cells assessed as cell growth at 0.01 uM incubated for 48 hrs by sulforhodamine B assay relative to control; details: read-out: Activity
# KM12 [4] = test: Growth inhibition of human KM12 cells assessed as cell growth at 1 uM incubated for 48 hrs by sulforhodamine B assay relative to control; details: read-out: Activity
# NCI-H522 [5] = test: Growth inhibition of human NCI-H522 cells incubated for 48 hrs by sulforhodamine B assay; method in brief: as §1
# T47D = test: Growth inhibition of human T47D cells incubated for 48 hrs by sulforhodamine B assay; details: for CC50: read-out: LC50 (the source's name)
# Method in brief: (§2)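 NCI DTP 60-line human tumour panel. Dose-response curves were run only for ligands active in the initial 10 µM screen. GI50 (concentration giving 50% of maximal inhibition of proliferation) and TGI (concentration giving total growth inhibition) were derived from these curves.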
# DU-145 [6] = test: Growth inhibition of human DU-145 cells assessed as cell growth at 0.01 uM incubated for 48 hrs by sulforhodamine B assay relative to control; details: read-out: Activity
# Method in brief: (§3)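 NCI Developmental Therapeutics Program NCI60 panel. Compounds that were active in the 10 µM one-dose screen went on to dose–response testing. Growth at each concentration is expressed relative to untreated control (100%). GI50 (concentration giving 50% of maximal inhibition of proliferation) and TGI (concentration giving total growth inhibition) were derived from the curves.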
# CCRF-CEM = test: Growth inhibition of human CCRF-CEM cells assessed as cell growth at 0.1 uM incubated for 48 hrs by sulforhodamine B assay relative to control; details: read-out: Activity; method in brief: as §3
# PC-3 [7] = test: Growth inhibition of human PC-3 cells incubated for 48 hrs by sulforhodamine B assay; details: for CC50: read-out: LC50 (the source's name); method in brief: as §2
# SN12C = test: Growth inhibition of human SN12C cells assessed as cell growth at 1 uM incubated for 48 hrs by sulforhodamine B assay relative to control; details: read-out: Activity
# SF-268 = test: Growth inhibition of human SF-268 cells assessed as cell growth at 0.01 uM incubated for 48 hrs by sulforhodamine B assay relative to control; details: read-out: Activity
# OVCAR-5 = test: Growth inhibition of human OVCAR-5 cells assessed as cell growth at 0.01 uM incubated for 48 hrs by sulforhodamine B assay relative to control; details: read-out: Activity
# K562 = test: Growth inhibition of human K562 cells incubated for 48 hrs by sulforhodamine B assay; method in brief: as §1
# Hs-578T [8] = test: Growth inhibition of human Hs-578T cells assessed as cell growth at 0.1 uM incubated for 48 hrs by sulforhodamine B assay relative to control; details: read-out: Activity
# Hs-578T [9] = test: Growth inhibition of human Hs-578T cells assessed as cell growth at 0.01 uM incubated for 48 hrs by sulforhodamine B assay relative to control; details: read-out: Activity
# PC-3 [10] = test: Growth inhibition of human PC-3 cells assessed as cell growth at 0.1 uM incubated for 48 hrs by sulforhodamine B assay relative to control; details: read-out: Activity
# HT-29 = test: Growth inhibition of human HT-29 cells assessed as cell growth at 100 uM incubated for 48 hrs by sulforhodamine B assay relative to control; details: read-out: Activity
# NCI/ADR-RES = test: Growth inhibition of human NCI/ADR-RES cells incubated for 48 hrs by sulforhodamine B assay; details: for CC50: read-out: LC50 (the source's name); method in brief: as §1
# HOP-62 = test: Growth inhibition of human HOP-62 cells assessed as cell growth at 100 uM incubated for 48 hrs by sulforhodamine B assay relative to control; details: read-out: Activity
# DU-145 [11] = test: Growth inhibition of human DU-145 cells assessed as cell growth at 100 uM incubated for 48 hrs by sulforhodamine B assay relative to control; details: read-out: Activity; method in brief: as §3
# UACC-257 = test: Growth inhibition of human UACC-257 cells assessed as cell growth at 1 uM incubated for 48 hrs by sulforhodamine B assay relative to control; details: read-out: Activity
# MDA-MB-435 = test: Growth inhibition of human MDA-MB-435 cells assessed as cell growth at 1 uM incubated for 48 hrs by sulforhodamine B assay relative to control; details: read-out: Activity
# SF-295 = test: Growth inhibition of human SF-295 cells assessed as cell growth at 0.1 uM incubated for 48 hrs by sulforhodamine B assay relative to control; details: read-out: Activity
# NCI-H460 = test: Growth inhibition of human NCI-H460 cells assessed as cell growth at 100 uM incubated for 48 hrs by sulforhodamine B assay relative to control; details: read-out: Activity
# HCT-116 [12] = test: Growth inhibition of human HCT-116 cells assessed as cell growth at 0.1 uM incubated for 48 hrs by sulforhodamine B assay relative to control; details: read-out: Activity
# 786-0 = test: Growth inhibition of human 786-0 cells assessed as cell growth at 100 uM incubated for 48 hrs by sulforhodamine B assay relative to control; details: read-out: Activity
smiles,measurement,setting,value
COc1cccc(NC(=O)c2sc3nc4c(cc3c2N)CN(Cc2ccccc2)CC4)c1,growth at 100 µM,HOP-92,-38%
same,growth at 100 µM,KM12 [1],-37%
same,growth at 100 µM,OVCAR-3,-60%
same,growth at 1 µM,MOLT-4,78%
same,growth at 100 µM,ACHN,-3%
same,GI50,Malme-3M,1.43 µM
same,LC50,Malme-3M,> 100 µM
same,TGI,Malme-3M,16.6 µM
same,growth at 100 µM,MCF7,3%
same,growth at 100 µM,NCI-H522 [2],1%
same,GI50,M14,12.7 µM
same,LC50 (concentration killing 50% of cells),M14,> 100 µM
same,TGI,M14,86.8 µM
same,growth at 0.01 µM,MDA-MB-231,107%
same,growth at 100 µM,HCT-15,6%
same,growth at 0.01 µM,HCT-116 [3],91%
same,growth at 1 µM,KM12 [4],64%
same,GI50,NCI-H522 [5],15.1 µM
same,LC50,NCI-H522 [5],> 100 µM
same,TGI,NCI-H522 [5],> 100 µM
same,GI50,T47D,4.62 µM
same,TGI,T47D,47.3 µM
same,CC50,T47D,> 100 µM
same,growth at 0.01 µM,DU-145 [6],105%
same,growth at 0.1 µM,CCRF-CEM,98%
same,GI50,PC-3 [7],11.6 µM
same,TGI,PC-3 [7],91.1 µM
same,CC50,PC-3 [7],> 100 µM
same,growth at 1 µM,SN12C,85%
same,growth at 0.01 µM,SF-268,99%
same,growth at 0.01 µM,OVCAR-5,91%
same,GI50,K562,0.53 µM
same,LC50 (concentration killing 50% of cells),K562,> 100 µM
same,TGI,K562,> 100 µM
same,growth at 0.1 µM,Hs-578T [8],92%
same,growth at 0.01 µM,Hs-578T [9],88%
same,growth at 0.1 µM,PC-3 [10],88%
same,growth at 100 µM,HT-29,-72%
same,GI50,NCI/ADR-RES,2.4 µM
same,TGI,NCI/ADR-RES,33.3 µM
same,CC50,NCI/ADR-RES,> 100 µM
same,growth at 100 µM,HOP-62,-71%
same,growth at 100 µM,DU-145 [11],-61%
same,growth at 1 µM,UACC-257,78%
same,growth at 1 µM,MDA-MB-435,4%
same,growth at 0.1 µM,SF-295,90%
same,growth at 100 µM,NCI-H460,-25%
same,growth at 0.1 µM,HCT-116 [12],96%
same,growth at 100 µM,786-0,-47%
CCc1cccc(C)c1NC(=O)c1sc2nc3c(cc2c1N)C(=O)CCC3,growth at 100 µM,HOP-92,-7%
same,growth at 100 µM,KM12 [1],4%
same,growth at 100 µM,OVCAR-3,-50%
same,growth at 1 µM,MOLT-4,67%
same,growth at 100 µM,ACHN,5%
same,LC50,Malme-3M,> 100 µM
same,TGI,Malme-3M,97.2 µM
same,growth at 100 µM,MCF7,-1%
same,GI50,M14,0.367 µM
same,LC50 (concentration killing 50% of cells),M14,> 100 µM
same,TGI,M14,19.5 µM
same,growth at 0.01 µM,MDA-MB-231,97%
same,growth at 100 µM,HCT-15,7%
same,growth at 0.01 µM,HCT-116 [3],92%
same,growth at 1 µM,KM12 [4],24%
same,GI50,T47D,0.517 µM
same,TGI,T47D,≥ 100 µM
same,CC50,T47D,> 100 µM
same,growth at 0.01 µM,DU-145 [6],101%
same,growth at 0.1 µM,CCRF-CEM,90%
same,GI50,PC-3 [7],0.454 µM
same,TGI,PC-3 [7],> 100 µM
same,CC50,PC-3 [7],> 100 µM
same,growth at 1 µM,SN12C,45%
same,growth at 0.01 µM,SF-268,97%
same,growth at 0.01 µM,OVCAR-5,87%
same,GI50,K562,0.341 µM
same,LC50 (concentration killing 50% of cells),K562,≥ 100 µM
same,TGI,K562,15.8 µM
same,growth at 0.1 µM,Hs-578T [8],90%
same,growth at 0.01 µM,Hs-578T [9],93%
same,growth at 0.1 µM,PC-3 [10],87%
same,GI50,NCI/ADR-RES,0.558 µM
same,CC50,NCI/ADR-RES,> 100 µM
same,growth at 100 µM,HOP-62,28%
same,growth at 100 µM,DU-145 [11],9%
same,growth at 1 µM,UACC-257,54%
same,growth at 1 µM,MDA-MB-435,-50%
same,growth at 0.1 µM,SF-295,85%
same,growth at 100 µM,NCI-H460,-33%
same,growth at 0.1 µM,HCT-116 [12],96%
same,growth at 100 µM,786-0,11%
